Screening data deposited in PubChem by several laboratories.
An excerpt weighted towards active compounds, which were near 2.1% of everything screened.
Runt-CBFb FRET: Runt domain-CBFb interaction inhibition; AID 1496; 220,000 tested, 0.46% active; Cerulean-Runt/Venus-CBFb FRET ratio 530/480, 1 h; inhibition, % at 20 µM; Q01196+Q13951;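 active = inhibition over about 50% at 20 µM in the single-dose screen, limit read from the data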
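Schedule: protein complex preformed 1 h, compound exposure 1 h, room temperature, dark; test system: Cerulean-labeled Runt domain protein; amount: 100 nM per protein; buffer or medium: Tris 50 mM pH 7.5, KCl, K2SO4, 0.01% BSA; read-out: loss of energy transfer signal; detection: FRET fluorescence; controls: 5 µM unlabeled CBFb as full-inhibition high control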
Hck Nef HTS: human Hck-Nef kinase inhibition; P08631; Recombinant Hck-YEEI plus Nef, Z-Lyte FRET kinase assay; inhibition, % at 20 µM; 220,000 tested, 0.68% active; AID 463187;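 active = Hck-Nef kinase inhibition above about 50%, limit read from the data; inactive = inhibition below that limit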
Target sequence (P08631 whole entry, looked up): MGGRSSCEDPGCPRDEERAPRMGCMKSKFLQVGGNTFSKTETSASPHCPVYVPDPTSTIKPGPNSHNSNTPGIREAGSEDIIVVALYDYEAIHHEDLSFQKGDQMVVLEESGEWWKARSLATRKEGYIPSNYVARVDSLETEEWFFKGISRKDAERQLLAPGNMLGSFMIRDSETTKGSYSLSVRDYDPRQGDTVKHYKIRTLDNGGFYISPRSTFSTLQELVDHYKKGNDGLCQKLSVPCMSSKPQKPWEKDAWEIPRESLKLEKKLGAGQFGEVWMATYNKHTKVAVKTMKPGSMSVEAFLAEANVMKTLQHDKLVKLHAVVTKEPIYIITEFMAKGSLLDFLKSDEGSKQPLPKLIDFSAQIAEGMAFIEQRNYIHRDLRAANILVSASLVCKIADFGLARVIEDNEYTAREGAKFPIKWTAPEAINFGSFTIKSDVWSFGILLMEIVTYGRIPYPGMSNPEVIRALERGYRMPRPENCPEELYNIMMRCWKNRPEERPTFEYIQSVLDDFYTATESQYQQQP
Runt-SMMHC FRET: blocks binding of human RUNX1 Runt domain to CBFb-SMMHC; Q01196+Q13951; inhibition, % at 20 µM; AID 1434; 220,000 tested, 0.74% active; Cerulean-Runt/Venus-CBFb-SMMHC FRET ratio 530/480, 1 h;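 active = mean inhibition across duplicate retests at 20 µM reaching about 50%, limit read from the data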;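 also: inhibitors lower the FRET ratio by blocking Runt binding to CBFb-SMMHC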
p-CIP stab down: lowers stability of the mouse p/CIP coactivator protein; decrease of EGFP signal, % at 10 µM; AID 1984; 290,000 tested, 0.01% active; F442A p/CIP-EGFP cells, EGFP fluorescence, 16 h;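 active = EGFP signal decrease of at least 30% at 10 µM or well 3 SD below plate mean, unless failing retest; inactive = the rest, including hits failing retest or dose response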
RanGTP-Imp inh: disruptors of Ran-importin-beta complex formation – biochemical, FRET, CFP-Ran, YFP-importin-beta, homogeneous, primary screen. AID 2216. 300,000 tested, 1.1% active. inhibition, % (no concentration beside the values). cell-free CFP-Ran/YFP-importin-beta FRET ratio;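 active = more than half of the replicate wells show a fall in the fluorescence ratio signal beyond about 16%, limit read from the data, passing the limit was not always enough; inconclusive = exactly half of the replicate wells pass the set limit; inactive = fewer than half of replicates pass the limit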
Pemphigus Ab inh: human desmoglein-3 autoantibody binding inhibition. P32926. 310,000 tested, 0.48% active. binding (percent of control), % at 10 µM. DSG3-coupled beads, scFv-anti-DSG3-GFP binding, flow cytometry; stronger effect = lower value;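 active = binding more than 3 SD below its plate's average and above zero; inconclusive = below that plate limit but binding exactly zero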;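 also: hits lower antibody fragment binding to DSG3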
A number is an active result; . = inactive; ? = inconclusive; / = no result given.

SMILES	Runt-CBFb FRET	Hck Nef HTS	Runt-SMMHC FRET	p-CIP stab down	RanGTP-Imp inh	Pemphigus Ab inh
CC(C)(C)N1C(=O)[C@H]2[C@@H](c3ccc(Br)cc3)N3C(=O)N(c4cccc(Cl)c4)C(=O)[C@@]3(Cc3ccccc3)[C@H]2C1=O	/	/	/	/	.	.
COc1ccccc1C(=O)COC(=O)c1cc(=O)[nH]c2ccccc12	/	/	/	/	.	.
Nc1cccc2c1C(=O)N(CC(=O)NC13CC4CC(CC(C4)C1)C3)C2=O	.	.	93	.	.	.
O=c1oc(-c2cccnc2)nc2ccccc12	.	.	.	.	.	77
O=C1Nc2ccccc2/C1=N/N=C/c1ccc(-c2ccc([N+](=O)[O-])cc2)o1	.	.	.	.	.	72
O=S(=O)(c1ccccc1)N1N=C(c2cccs2)CC1c1ccc(F)cc1 (configuration not stated)	.	.	.	.	.	.
CCOc1ccc(NC(=O)CCC(=O)O)cc1	.	.	.	.	24	/
Cc1ccc(N(CC(=O)NC2CCCC2)C(=O)CNC(=O)c2cccs2)c(C)c1	/	/	/	.	.	/
O=[N+]([O-])c1ccc2cn(C3OC(CO)C(O)C3O)nc2c1 (configuration not stated)	/	/	/	/	/	.
CCOC(=O)/C(C#N)=C/c1c(N2CCN(CC)CC2)nc2c(C)cccn2c1=O	/	/	/	.	99	.
COc1ccc(C(=O)/C=C/Nc2ccc(S(=O)(=O)Nc3nc(C)cc(C)n3)cc2)c(OC)c1	.	.	81	.	.	.
N#CC1(C#N)C(C(N)=O)C1c1ccccc1 (configuration not stated)	.	.	.	.	?	.
COc1ccccc1NC(=O)CSc1ccc(-c2ccc(-n3cccn3)cc2)nn1	/	/	/	/	.	.
Cn1cnnc1SCC(=O)c1c[nH]c2ccccc12	.	.	.	.	31	.
CCN(CC)c1ccc2cc(C(=O)NCc3ccc(F)cc3)c(=N)oc2c1	/	/	/	.	99	/
COc1cccc(NC(=O)N2CCCC2C(=O)Nc2cc(C)ccc2OC)c1 (configuration not stated)	/	/	/	.	.	.
CCCCN(C)CCCNC(=O)CN1N=C(c2ccc(Cl)cc2)CCC1=O	/	/	/	.	.	75
CCOc1ccc(-n2c(=O)c3c(C)c(C(=O)N(C)C)sc3n(CC(=O)Nc3ccccc3F)c2=O)cc1	.	.	.	.	19	.
CCN(CC)c1ccc(/C=N/NC(=O)c2nnn(-c3nonc3N)c2CN(C)C2CCCCC2)cc1	/	/	/	/	/	.
CCCCCC(=O)N1C[C@@H](O)[C@H](n2cc(-c3ccc(F)cc3)nn2)C[C@@H]1c1ccccc1	/	/	/	/	/	.
O=C(O)c1ccc(N/N=C/C=C/c2ccccc2)cc1	.	.	.	.	85	.
CCS(=O)(=O)C1=NN2C(=N)/C(=C\c3ccc(SCc4ccco4)o3)C(=O)N=C2S1	.	63.5	.	.	?	.
O=C(O)C1CCCCC1C(=O)Nc1cccc(Cl)c1Cl (configuration not stated)	.	.	.	.	.	/
CCCSc1ccc(-c2nn(-c3ccccc3)cc2/C=C(/C#N)C(=O)N2CCOCC2)cc1	.	.	.	.	.	.
C/C(=N\NC(=O)c1cccs1)C(C)(C)C	.	.	.	.	.	.
SMILES	Runt-CBFb FRET	Hck Nef HTS	Runt-SMMHC FRET	p-CIP stab down	RanGTP-Imp inh	Pemphigus Ab inh
Cc1cc(C)c2nc(N3CCN(C)CC3)c(C#N)cc2c1	.	.	.	.	.	/
O=C1NC(=O)C(=C2CCOC2=O)N1	/	/	/	/	/	.
COc1ccc(C(=O)NCCNc2nc3ccc(C)cc3cc2C#N)cc1OC	/	/	/	.	77	.
O=C1C=C(Nc2cccc(O)c2)CC(c2ccco2)C1 (configuration not stated)	.	.	.	.	64	.
Cc1ccc2nc3c(cc2c1)c(NC(=O)c1cccnc1)nn3C	.	.	.	.	29	/
CCCCCCc1cc2cc(C(=O)NCc3ccccc3)c(=N)oc2cc1O	.	.	.	.	146	.
CC(=O)NS(=O)(=O)c1ccc(N2C(=O)c3ccccc3C2=O)cc1	.	.	.	.	20	.
